Experimental data published in ChEMBL document CHEMBL3808334, “Synthesis and in vitro evaluation of novel triazine analogues as anticancer agents and their interaction studies with bovine serum albumin” (Eur J Med Chem, 2016).

Experiments:
Assay type in all cases: functional
[1] = Growth inhibition of human SW620 cells assessed as cell growth at 10^-5 M incubated for 48 hrs by sulforhodamine B assay; conditions: SW-620, 48 h, read-out: Activity
[2] = Growth inhibition of human HL-60(TB) cells assessed as cell growth at 10 uM incubated for 48 hrs by sulforhodamine B assay; conditions: HL-60, 48 h, read-out: Activity
[3] = Growth inhibition of human Caki1 cells incubated for 48 hrs by sulforhodamine B assay; conditions: CAKI-1, 48 h; for CC50: read-out: pLC50 (the source's name) (converted)
In short: (§1)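 Cells seeded at 5,000–40,000/well according to doubling time and preincubated 24 h at 37 °C, 5% CO2. Time-zero plates were TCA-fixed. DMSO concentrate was diluted in medium with 50 µg/ml gentamicin to give five concentrations (10-fold or ½ log steps), then exposed 48 h. Cells were TCA-fixed, stained with 0.4% SRB and read at 515 nm. Percent growth was taken against time-zero and control; GI50, TGI and LC50 derived.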

[4] = Growth inhibition of human SF268 cells assessed as cell growth at 10^-8 M incubated for 48 hrs by sulforhodamine B assay; conditions: SF-268, 48 h, read-out: Activity
U-251 = assay: Growth inhibition of human U251 cells assessed as cell growth at 10 uM incubated for 48 hrs by sulforhodamine B assay; conditions: U-251, 48 h, read-out: Activity
[5] = Growth inhibition of human HOP92 cells assessed as cell growth at 10^-8 M incubated for 48 hrs by sulforhodamine B assay; conditions: HOP-92, 48 h, read-out: Activity
[6] = Growth inhibition of human UACC62 cells assessed as cell growth at 10^-6 M incubated for 48 hrs by sulforhodamine B assay; conditions: UACC-62, 48 h, read-out: Activity
[7] = Growth inhibition of human OVCAR8 cells assessed as cell growth at 10^-5 M incubated for 48 hrs by sulforhodamine B assay; conditions: OVCAR-8, 48 h, read-out: Activity
MDA-MB-468 = assay: Growth inhibition of human MDA-MB-468 cells assessed as cell growth at 10^-7 M incubated for 48 hrs by sulforhodamine B assay; conditions: MDA-MB-468, 48 h, read-out: Activity
SK-MEL-2 = assay: Growth inhibition of human SK-MEL-2 cells assessed as cell growth at 10^-7 M incubated for 48 hrs by sulforhodamine B assay; conditions: SK-MEL-2, 48 h, read-out: Activity
[8] = Growth inhibition of human TK10 cells assessed as cell growth at 10 uM incubated for 48 hrs by sulforhodamine B assay; conditions: TK-10, 48 h, read-out: Activity
[9] = Growth inhibition of human HOP62 cells assessed as cell growth at 10^-8 M incubated for 48 hrs by sulforhodamine B assay; conditions: HOP-62, 48 h, read-out: Activity
EKVX = assay: Growth inhibition of human EKVX cells assessed as cell growth at 10 uM incubated for 48 hrs by sulforhodamine B assay; conditions: read-out: Activity
In short: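 Primary screen at one dose (10 µM) across 60 human cancer cell lines. Readout was growth percent relative to untreated control and time-zero.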

KM12 = assay: Growth inhibition of human KM12 cells assessed as cell growth at 10^-8 M incubated for 48 hrs by sulforhodamine B assay; conditions: KM12, 48 h, read-out: Activity
[10] = Growth inhibition of human PC3 cells assessed as cell growth at 10^-5 M incubated for 48 hrs by sulforhodamine B assay; conditions: PC-3, 48 h, read-out: Activity
SK-MEL-5 = assay: Growth inhibition of human SK-MEL-5 cells assessed as cell growth at 10^-5 M incubated for 48 hrs by sulforhodamine B assay; conditions: SK-MEL-5, 48 h, read-out: Activity
[11] = Growth inhibition of human UACC62 cells assessed as cell growth at 10^-8 M incubated for 48 hrs by sulforhodamine B assay; conditions: UACC-62, 48 h, read-out: Activity
[12] = Growth inhibition of human HL-60(TB) cells assessed as cell growth at 10^-6 M incubated for 48 hrs by sulforhodamine B assay; conditions: HL-60, 48 h, read-out: Activity
In short: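 Cells plated at 5,000–40,000/well according to doubling time and preincubated 24 h at 37 °C, 5% CO₂, with time-zero plates TCA-fixed. Drugs were kept as DMSO concentrates at 400× the top concentration and diluted in medium with 50 µg/ml gentamicin. Five 10-fold or ½-log dilutions were run for 48 h, followed by SRB staining and A515. Percent growth = (Ti−Tz)/(C−Tz)×100, or (Ti−Tz)/Tz×100 when Ti<Tz.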

[13] = Growth inhibition of human SNB75 cells incubated for 48 hrs by sulforhodamine B assay; conditions: SNB-75, 48 h
In short: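 Cells were plated at 5,000–40,000 per well according to doubling time and preincubated 24 h at 37 °C in 5% CO2; time-zero plates were then TCA-fixed. Five concentrations (10-fold or ½-log dilutions, DMSO stock) were incubated 48 h. Cells were TCA-fixed, stained with 0.4% SRB and read at 515 nm. GI50 was taken where [(Ti−Tz)/(C−Tz)]×100 = 50.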

M14 = assay: Growth inhibition of human M14 cells assessed as cell growth at 10^-6 M incubated for 48 hrs by sulforhodamine B assay; conditions: M14, 48 h, read-out: Activity
[14] = Growth inhibition of human SF295 cells assessed as cell growth at 10^-5 M incubated for 48 hrs by sulforhodamine B assay; conditions: SF-295, 48 h, read-out: Activity
[15] = Growth inhibition of human breast cancer cells incubated for 48 hrs by sulforhodamine B assay; conditions: Cancer cell lines; for CC50: read-out: LC50 (the source's name)
[16] = Growth inhibition of human DU145 cells incubated for 48 hrs by sulforhodamine B assay; conditions: DU-145, 48 h; for CC50: read-out: pLC50 (the source's name) (converted); in short: as §1
MCF7 = assay: Growth inhibition of human MCF7 cells assessed as cell growth at 10^-6 M incubated for 48 hrs by sulforhodamine B assay; conditions: MCF7, 48 h, read-out: Activity
ACHN = assay: Growth inhibition of human ACHN cells assessed as cell growth at 10^-7 M incubated for 48 hrs by sulforhodamine B assay; conditions: read-out: Activity
In short: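 Five-dose assay: five concentrations from 10-fold or ½-log serial dilutions. Cells are plated at 5,000–40,000 per well according to doubling time, grown 24 h, then exposed 48 h at 37 °C, 5% CO₂. Fixed with cold 50% TCA (final addition) for 60 min at 4 °C and stained with 0.4% SRB in 1% acetic acid. Bound dye is solubilized in 10 mM Tris base and read at 515 nm. GI₅₀ is where [(Ti−Tz)/(C−Tz)]×100 = 50, with a time-zero plate as Tz.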

[17] = read-out: LC50 (the source's name)
[18] = read-out: pLC50 (the source's name) (converted)

Compound c1ccc(-c2nc(Nc3ccc(-c4nc5ccccc5[nH]4)cc3)nc(N3CCOCC3)n2)cc1 has a growth at 10 µM [1] of -77%, a growth at 10 µM [2] of -32.7% and an LC50 [3] of 5.06 µM. It also gave a GI50 ([3]; read-out: GI50) of 1.28 µM, a TGI ([3]; read-out: TGI) of 2.54 µM and a GI50 ([3]; read-out: pGI50 (converted)) of 1.29 µM. For the same compound, the CC50 [3] was 5.01 µM, the TGI ([3]; read-out: pTGI (converted)) was 2.57 µM and the growth at 0.01 µM [4] was 96%. It also gave a growth at 10 µM (U-251) of -67.5%, a growth at 0.01 µM [5] of 93% and a growth at 1 µM [6] of 84%. For the same compound, the growth at 10 µM [7] was -78%, the growth at 0.1 µM (MDA-MB-468) was 112% and the growth at 0.1 µM (SK-MEL-2) was 101%. It also gave a growth at 10 µM [8] of -58.1%, a growth at 0.01 µM [9] of 92% and a growth at 10 µM (EKVX) of -66.9%. For the same compound, the growth at 0.01 µM (KM12) was 98%, the growth at 10 µM [10] was -72% and the growth at 10 µM (SK-MEL-5) was -92%. For the same compound, the growth at 0.01 µM [11] was 94%, the growth at 1 µM [12] was -7% and the GI50 ([13]; read-out: GI50) was 1.64 µM. For the same compound, the CC50 [13, 17] was 6.07 µM, the TGI ([13]; read-out: TGI) was 3.15 µM and the GI50 ([13]; read-out: pGI50 (converted)) was 1.62 µM. The CC50 [13, 18] was 6.03 µM, the TGI ([13]; read-out: pTGI (converted)) was 3.16 µM and the growth at 1 µM (M14) was 69%. For the same compound, the growth at 10 µM [14] was -76%, the GI50 [15] was 1.63 µM and the TGI [15] was 4.08 µM. The CC50 [15] was 8.74 µM, the LC50 (50% net cell kill) [16] was 5.12 µM and the GI50 ([16]; read-out: GI50) was 1.21 µM. The TGI ([16]; read-out: TGI) was 2.49 µM, the GI50 ([16]; read-out: pGI50 (converted)) was 1.2 µM and the CC50 [16] was 5.13 µM. It also gave a TGI ([16]; read-out: pTGI (converted)) of 2.51 µM, a growth at 1 µM (MCF7) of 47% and a growth at 0.1 µM (ACHN) of 92%.

Fc1ccc(-c2nc(Nc3ccc(-c4nc5ccccc5[nH]4)cc3)nc(N3CCOCC3)n2)cc1 showed a growth at 10 µM [1] of -47%, a growth at 10 µM [2] of -46% and an LC50 [3] greater than 100 µM. For the same compound, the GI50 ([3]; read-out: GI50) was 1.98 µM, the TGI ([3]; read-out: TGI) was 5.02 µM and the GI50 ([3]; read-out: pGI50 (converted)) was 2 µM. It also gave a CC50 [3] greater than 100 µM, a TGI ([3]; read-out: pTGI (converted)) of 5.01 µM and a growth at 0.01 µM [4] of 95%. The growth at 10 µM (U-251) was 6.38%, the growth at 0.01 µM [5] was 96% and the growth at 1 µM [6] was 86%. It also gave a growth at 10 µM [7] of 2%, a growth at 0.1 µM (MDA-MB-468) of 106% and a growth at 0.1 µM (SK-MEL-2) of 101%. For the same compound, the growth at 10 µM [8] was 43.9%, the growth at 0.01 µM [9] was 98% and the growth at 10 µM (EKVX) was 7.91%. For the same compound, the growth at 0.01 µM (KM12) was 95%, the growth at 10 µM [10] was -20% and the growth at 10 µM (SK-MEL-5) was -87%. For the same compound, the growth at 0.01 µM [11] was 91%, the growth at 1 µM [12] was 81% and the GI50 ([13]; read-out: GI50) was 1.8 µM. For the same compound, the CC50 [13, 17] was greater than 100 µM, the TGI ([13]; read-out: TGI) was 10.5 µM and the GI50 ([13]; read-out: pGI50 (converted)) was 1.82 µM. For the same compound, the CC50 [13, 18] was greater than 100 µM, the TGI ([13]; read-out: pTGI (converted)) was 10.5 µM and the growth at 1 µM (M14) was 95%. The growth at 10 µM [14] was -35%, the GI50 [15] was 2.09 µM and the TGI [15] was 5.55 µM. It also gave a CC50 [15] greater than 100 µM, an LC50 (50% net cell kill) [16] greater than 100 µM and a GI50 ([16]; read-out: GI50) of 4.53 µM. For the same compound, the TGI ([16]; read-out: TGI) was greater than 100 µM, the GI50 ([16]; read-out: pGI50 (converted)) was 4.57 µM and the CC50 [16] was greater than 100 µM. It also gave a TGI ([16]; read-out: pTGI (converted)) greater than 100 µM, a growth at 1 µM (MCF7) of 85% and a growth at 0.1 µM (ACHN) of 95%.
